This note sets out measurements from ChEMBL document CHEMBL2331506, “Design, synthesis, antiviral and cytostatic evaluation of novel isoxazolidine nucleotide analogues with a carbamoyl linker” (Bioorg Med Chem, 2013).

For one data set, the system named is Influenza B virus. The data set can be described thus: Antiviral activity against Influenza B virus infected in dog MDCK cells assessed as reduction of virus-induced cytopathogenicity at 250 uM. It is filed as functional, organism-based. Summed up:
(§1)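 Confluent cell monolayers were infected with 100 CCID50 of virus while exposed to varying compound concentrations. Cytopathicity was scored once it was complete in untreated infected controls. EC50 was taken as the concentration that reduced virus-induced cytopathogenicity by 50%.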
In general terms: Cytopathic effects are the visible damage that an infection or toxin causes in cultured cells.

The subject of data set [1] is Mammalian orthoreovirus 1. The data set is described as follows: Antiviral activity against Reovirus 1 infected in african green monkey Vero cells assessed as reduction of virus-induced cytopathogenicity at 250 uM. It is filed as functional, organism-based. The gist of the method: (§2)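 Confluent monolayers (HEL fibroblasts, Vero, or HeLa cells as listed) were infected with 100 CCID50 of virus in the presence of varying compound concentrations. Virus-induced cytopathicity or plaque formation was scored once cytopathicity was complete in untreated infected controls. EC50 was taken as the concentration reducing cytopathogenicity or plaque formation by 50%.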

For data set [2], the system named is Human immunodeficiency virus 2. The data set is described as follows: Antiviral activity against Human immunodeficiency virus 2 ROD infected in human CEM cells assessed as reduction of virus-induced giant cell formation at 250 uM after 4 to 5 days. It is filed as functional, organism-based. To be noted: CCRF-CEM. The gist of the method:
(§3)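 CEM cells at 3 × 10^5 cells/mL were infected with HIV at 100 CCID50 per mL in the presence of compound dilutions. They were held 4–5 days at 37 °C in humidified CO2. Syncytium (giant cell) formation was scored microscopically, and EC50 was taken as the concentration inhibiting giant cell formation by 50%.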

Another data set concerns Human respirovirus 3. The data set is described as follows: Antiviral activity against Parainfluenza virus 3 infected in african green monkey Vero cells assessed as reduction of virus-induced cytopathogenicity at 250 uM. It is filed as functional, organism-based. The gist of the method:
as §2

Data set [3] concerns Vesicular stomatitis virus. The data set can be described thus: Antiviral activity against Vesicular stomatitis virus infected in human HEL cells assessed as reduction of virus-induced cytopathogenicity at 250 uM. It is filed as functional, organism-based. The gist of the method:
as §1

Another data set deals with Feline coronavirus. The data set is described as follows: Antiviral activity against Feline coronavirus infected in cat CRFK cells assessed as reduction of virus-induced cytopathogenicity at 250 uM. It is filed as functional, organism-based.
For another data set, the system named is Sindbis virus. The data set is described as follows: Antiviral activity against Sindbis virus infected in african green monkey Vero cells assessed as reduction of virus-induced cytopathogenicity at 250 uM. It is filed as functional, organism-based. Summed up: as §2
The test system of data set [4] is Influenza A virus. The data set is described as follows: Antiviral activity against Influenza A virus H1N1 infected in dog MDCK cells assessed as reduction of virus-induced cytopathogenicity at 250 uM. It is filed as functional, organism-based. Summed up: as §1
The test system of the next data set is Vero. The data set is described as follows: Cytotoxicity against african green monkey Vero cells assessed as alteration of cell morphology up to 100 uM by microscopic analysis. It is filed as cell-based. The following applies: chlorocebus sabaeus. The gist of the method:
(§4)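 Uninfected host-cell cultures were exposed to compound and examined by microscopy. Cytotoxicity was expressed as the minimum cytotoxic concentration (MCC) causing a microscopically detectable alteration of normal cell morphology.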

The subject of data set [5] is Human alphaherpesvirus 1. The data set is described as follows: Antiviral activity against thymidine kinase-deficient, ACV-resistant Herpes simplex virus 1 KOS infected in human HEL cells assessed as reduction of virus-induced cytopathogenicity at 250 uM. It is filed as functional, organism-based. The gist of the method: as §1
The next data set has as its system Felid alphaherpesvirus 1. The data set can be described thus: Antiviral activity against Feline herpes virus infected in cat CRFK cells assessed as reduction of virus-induced cytopathogenicity at 250 uM. It is filed as functional, organism-based.
The next data set relates to Punta Toro virus. The data set can be described thus: Antiviral activity against Punta Toro virus infected in african green monkey Vero cells assessed as reduction of virus-induced cytopathogenicity at 250 uM. It is filed as functional, organism-based. Summed up:
as §2

The test system of data set [6] is Respiratory syncytial virus. The data set is described as follows: Antiviral activity against Respiratory syncytial virus long infected in human HeLa cells assessed as reduction of virus-induced cytopathogenicity at 250 uM. It is filed as functional, organism-based. Summed up:
as §2

For data set [7], the system named is Human immunodeficiency virus 1. The data set can be described thus: Antiviral activity against Human immunodeficiency virus 1 3B infected in human CEM cells assessed as reduction of virus-induced giant cell formation at 250 uM after 4 to 5 days. It is filed as functional, organism-based. The following applies: CCRF-CEM. Summed up: as §3
A further data set deals with HEL. The data set can be described thus: Cytotoxicity against human HEL cells assessed as alteration of cell morphology up to 100 uM by microscopic analysis. It is filed as cell-based. The gist of the method: as §4
The subject of the next data set is HeLa. The data set can be described thus: Cytotoxicity against human HeLa cells assessed as alteration of cell morphology up to 100 uM by microscopic analysis. It is filed as cell-based. Summed up:
as §4

The test system of a further data set is Coxsackievirus B4. The data set can be described thus: Antiviral activity against Coxsackievirus B4 infected in african green monkey Vero cells assessed as reduction of virus-induced cytopathogenicity at 250 uM. It is filed as functional, organism-based. The gist of the method:
as §2

In data set [8] the test system is Influenza A virus. The data set can be described thus: Antiviral activity against Influenza A virus H3N2 infected in dog MDCK cells assessed as reduction of virus-induced cytopathogenicity at 250 uM. It is filed as functional, organism-based. The gist of the method: as §1
The subject of data set [9] is Human alphaherpesvirus 1. The data set can be described thus: Antiviral activity against Herpes simplex virus 1 KOS infected in human HEL cells assessed as reduction of virus-induced cytopathogenicity at 250 uM. It is filed as functional, organism-based. The gist of the method:
as §2

The subject of the next data set is Human alphaherpesvirus 2. The data set is described as follows: Antiviral activity against Herpes simplex virus 2 G infected in human HEL cells assessed as reduction of virus-induced cytopathogenicity at 250 uM. It is filed as functional, organism-based. The following applies: strain G. The gist of the method: as §2
The nature of data set [10]: Cytotoxicity against cat CRFK cells assessed as alteration of cell morphology up to 100 uM by microscopic analysis. It is filed as cell-based, Felis catus. The gist of the method:
as §4

The next data set concerns MDCK. The data set can be described thus: Cytotoxicity against dog MDCK cells assessed as alteration of cell morphology up to 100 uM by microscopic analysis. It is filed as cell-based, Canis lupus familiaris. Summed up:
as §4

Data set [11] has as its system Vesicular stomatitis virus. The data set is described as follows: Antiviral activity against Vesicular stomatitis virus infected in human HeLa cells assessed as reduction of virus-induced cytopathogenicity at 250 uM. It is filed as functional, organism-based. Summed up: as §1

SMILES strings stand for the structures. Calls of active or inactive are those of the source. No rule for the calls is given here.

Consider `CCOP(=O)(OCC)[C@@H]1C[C@H](C(=O)Nc2ccc(F)cc2)ON1C` (mixture of isomers), for which the inhibition entry (in the data set with Influenza B virus; in [1]; in data set [2]; in the data set on Human respirovirus 3; in data set [3]; in the data set on Feline coronavirus) was “inactive” each time. For the same molecule, the inhibition entry (in the data set with Sindbis virus; in the data set on Influenza A virus [4]; with Human alphaherpesvirus 1 [5]; in the data set with Felid alphaherpesvirus 1; with Punta Toro virus; in [6]) was “inactive” each time. In addition, the inhibition result (in [7]; with Coxsackievirus B4; in the data set on Influenza A virus [8]; with Human alphaherpesvirus 1 [9]; in the data set with Human alphaherpesvirus 2; in data set [11]) was “inactive” in each case. Also, the Activity entry (in the data set with Vero; in the data set with HEL; in the data set with HeLa; in data set [10]; with MDCK) was “Non-toxic” in each case.
Turning to `CCOP(=O)(OCC)[C@H]1C[C@H](C(=O)Nc2ccc(F)cc2F)ON1C` (mixture of isomers), the inhibition result (in the data set on Influenza B virus; in [1]; in data set [2]; with Human respirovirus 3; in data set [3]; with Feline coronavirus) was “inactive” throughout. Moreover, the inhibition entry (in the data set on Sindbis virus; in the data set with Influenza A virus [4]; with Human alphaherpesvirus 1 [5]; in the data set on Felid alphaherpesvirus 1; in the data set on Punta Toro virus; in [6]) was “inactive” throughout. Besides, the inhibition entry (in data set [7]; in the data set with Coxsackievirus B4; with Influenza A virus [8]; in the data set with Human alphaherpesvirus 1 [9]; with Human alphaherpesvirus 2; in [11]) was “inactive” throughout. In addition, the Activity entry (in the data set with Vero; in the data set on HEL; in the data set on HeLa; in [10]; with MDCK) was “Non-toxic” each time.
For `CCOP(=O)(OCC)[C@@H]1C[C@H](C(=O)Nc2ccc(F)cc2F)ON1C` (mixture of isomers), the inhibition result (in the data set with Influenza B virus; in data set [1]; in [2]; in the data set with Human respirovirus 3; in data set [3]; in the data set on Feline coronavirus) was “inactive” in each case. The inhibition result (with Sindbis virus; in the data set on Influenza A virus [4]; with Human alphaherpesvirus 1 [5]; in the data set with Felid alphaherpesvirus 1; in the data set on Punta Toro virus; in [6]) was “inactive” in each case. The inhibition entry (in [7]; in the data set with Coxsackievirus B4; with Influenza A virus [8]; with Human alphaherpesvirus 1 [9]; in the data set on Human alphaherpesvirus 2; in [11]) was “inactive” throughout. The Activity result (in the data set with Vero; in the data set with HEL; with HeLa; in data set [10]; with MDCK) was “Non-toxic” in each case.
In the case of `CCOP(=O)(OCC)[C@H]1C[C@H](C(=O)Nc2ccccc2Br)ON1C` (mixture of isomers), the inhibition result (in the data set with Influenza B virus; in data set [1]; in data set [2]; in the data set on Human respirovirus 3; in [3]; in the data set on Feline coronavirus) was “inactive” each time. For the same molecule, the inhibition entry (with Sindbis virus; in the data set on Influenza A virus [4]; in the data set with Human alphaherpesvirus 1 [5]; with Felid alphaherpesvirus 1; with Punta Toro virus; in [6]) was “inactive” in each case. Further, the inhibition result (in [7]; in the data set with Coxsackievirus B4; in the data set with Influenza A virus [8]; in the data set with Human alphaherpesvirus 1 [9]; in the data set with Human alphaherpesvirus 2; in [11]) was “inactive” in each case. The Activity entry (with Vero; in the data set with HEL; with HeLa; in [10]; in the data set on MDCK) was “Non-toxic” throughout.
With `CCOP(=O)(OCC)[C@@H]1C[C@H](C(=O)Nc2ccccc2Br)ON1C` (mixture of isomers), the inhibition result (in the data set with Influenza B virus; in data set [1]; in data set [2]; in the data set on Human respirovirus 3; in data set [3]; in the data set on Feline coronavirus) was “inactive” throughout. Further, the inhibition result (with Sindbis virus; in the data set on Influenza A virus [4]; with Human alphaherpesvirus 1 [5]; in the data set with Felid alphaherpesvirus 1; with Punta Toro virus; in [6]) was “inactive” throughout. In addition, the inhibition entry (in data set [7]; with Coxsackievirus B4; in the data set with Influenza A virus [8]; in the data set with Human alphaherpesvirus 1 [9]; with Human alphaherpesvirus 2; in data set [11]) was “inactive” throughout. Also, the Activity result (in the data set on Vero; in the data set with HEL; with HeLa; in [10]; in the data set with MDCK) was “Non-toxic” each time.
`CCOP(=O)(OCC)[C@@H]1C[C@H](C(=O)Nc2cccc(Br)c2)ON1C` (mixture of isomers): the inhibition result (with Influenza B virus; in data set [1]; in [2]; in the data set on Human respirovirus 3; in data set [3]; with Feline coronavirus) was “inactive” each time. Besides, the inhibition entry (with Sindbis virus; with Influenza A virus [4]; with Human alphaherpesvirus 1 [5]; with Felid alphaherpesvirus 1; with Punta Toro virus; in data set [6]) was “inactive” in each case. Also, the inhibition result (in data set [7]; in the data set with Coxsackievirus B4; in the data set with Influenza A virus [8]; in the data set with Human alphaherpesvirus 1 [9]; in the data set on Human alphaherpesvirus 2; in [11]) was “inactive” in each case. Also, the Activity result (in the data set with Vero; in the data set on HEL; in the data set with HeLa; in data set [10]; with MDCK) was “Non-toxic” each time.
